Biological target: T1, OR10H1 (Homo sapiens) (UniProt Q9Y4A9)
T1 sequence (whole entry): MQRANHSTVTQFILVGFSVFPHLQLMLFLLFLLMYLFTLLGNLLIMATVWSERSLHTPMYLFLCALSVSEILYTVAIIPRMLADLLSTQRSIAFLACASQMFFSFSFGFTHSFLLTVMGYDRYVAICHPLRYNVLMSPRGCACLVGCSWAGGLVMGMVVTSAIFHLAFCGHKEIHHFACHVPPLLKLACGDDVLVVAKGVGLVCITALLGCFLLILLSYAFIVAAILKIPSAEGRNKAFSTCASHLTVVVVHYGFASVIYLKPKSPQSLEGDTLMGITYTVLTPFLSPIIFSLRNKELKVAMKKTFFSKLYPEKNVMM
Conditions: stereoisomer not certain
In short: (§1)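 Each receptor–molecule pair is labelled responsive or non-responsive (inactive) according to whether the original authors judged the measured signal statistically different from baseline. The data were taken from the main text and supplementary material of published papers and checked for typos and inconsistencies. Assay methods differed by source, with transient luciferase assays in mammalian cell lines being common.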
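Also: active if original authors judged signal statistically different from baseline.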

Odorant receptor agonist call, inactive:
CCCCCCC=CCCC=O
CC1CCCCCCCCCCCCC(=O)C1 (stereo unspecified)
CCC1OC(=O)C(O)=C1C (stereo unspecified)
CCCCCC(=O)C(C)C(C)=O (stereo unspecified)
CC1=C(O)C(=O)C(C)O1 (stereo unspecified)
CC1=NC(C)C(C)S1 (stereo unspecified)
CCC1OC(C)=C(O)C1=O (stereo unspecified)
CCCC(S)CCOC(C)=O (stereo unspecified)
CCCCCC(S)C(C)CO (stereo unspecified)
CCCCC(S)C(C)CO (stereo unspecified)
CC(CO)CS (stereo unspecified)
CC(=O)c1c(C)c([N+](=O)[O-])c(C(C)(C)C)c([N+](=O)[O-])c1C
c1ccccc1
Cc1cnc(C)c(C)n1
CCC(S)C(C)CO (stereo unspecified)
CC1=C(O)C(=O)OC1C (stereo unspecified)

Biological target: T2, OR10H2 (Homo sapiens) (UniProt O60403)
T2 sequence (whole entry): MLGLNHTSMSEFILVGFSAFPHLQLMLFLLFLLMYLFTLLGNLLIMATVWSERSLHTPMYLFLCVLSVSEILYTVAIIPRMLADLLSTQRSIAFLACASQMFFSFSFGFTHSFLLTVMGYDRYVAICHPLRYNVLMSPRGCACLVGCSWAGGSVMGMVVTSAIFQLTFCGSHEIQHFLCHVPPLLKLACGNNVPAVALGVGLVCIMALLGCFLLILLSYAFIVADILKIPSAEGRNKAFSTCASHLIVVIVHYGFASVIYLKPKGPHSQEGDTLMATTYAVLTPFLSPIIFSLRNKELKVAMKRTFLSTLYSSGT
Conditions: stereoisomer not certain
In short: as §1

Odorant receptor agonist call, inactive:
CCCCCCC=CCCC=O
CC1CCCCCCCCCCCCC(=O)C1 (stereo unspecified)
CCC1OC(=O)C(O)=C1C (stereo unspecified)
CCCCCC(=O)C(C)C(C)=O (stereo unspecified)
CC1=C(O)C(=O)C(C)O1 (stereo unspecified)
CC1=NC(C)C(C)S1 (stereo unspecified)
CCC1OC(C)=C(O)C1=O (stereo unspecified)
CCCC(S)CCOC(C)=O (stereo unspecified)
CCCCCC(S)C(C)CO (stereo unspecified)
CCCCC(S)C(C)CO (stereo unspecified)
CC(CO)CS (stereo unspecified)
CC(=O)c1c(C)c([N+](=O)[O-])c(C(C)(C)C)c([N+](=O)[O-])c1C
Cc1cnc(C)c(C)n1
CCC(S)C(C)CO (stereo unspecified)
CC1=C(O)C(=O)OC1C (stereo unspecified)

Biological target: T3, OR10H3 (Homo sapiens) (UniProt O60404)
T3 sequence (whole entry): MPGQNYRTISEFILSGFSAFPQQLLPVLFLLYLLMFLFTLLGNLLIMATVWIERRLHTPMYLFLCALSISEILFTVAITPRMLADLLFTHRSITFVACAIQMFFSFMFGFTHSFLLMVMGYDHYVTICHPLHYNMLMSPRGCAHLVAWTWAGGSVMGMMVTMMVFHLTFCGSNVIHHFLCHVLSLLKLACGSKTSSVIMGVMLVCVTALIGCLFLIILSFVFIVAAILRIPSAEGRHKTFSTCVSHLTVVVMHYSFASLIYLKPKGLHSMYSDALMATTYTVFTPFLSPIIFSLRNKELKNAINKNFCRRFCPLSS
Conditions: stereoisomer not certain
In short: as §1

Odorant receptor agonist call, inactive:
CCCCCCC=CCCC=O
CC1CCCCCCCCCCCCC(=O)C1 (stereo unspecified)
CCC1OC(=O)C(O)=C1C (stereo unspecified)
CCCCCC(=O)C(C)C(C)=O (stereo unspecified)
CC1=C(O)C(=O)C(C)O1 (stereo unspecified)
CC1=NC(C)C(C)S1 (stereo unspecified)
CCC1OC(C)=C(O)C1=O (stereo unspecified)
CCCC(S)CCOC(C)=O (stereo unspecified)
CCCCCC(S)C(C)CO (stereo unspecified)
CCCCC(S)C(C)CO (stereo unspecified)
CC(CO)CS (stereo unspecified)
CC(=O)c1c(C)c([N+](=O)[O-])c(C(C)(C)C)c([N+](=O)[O-])c1C
Cc1cnc(C)c(C)n1
CCC(S)C(C)CO (stereo unspecified)
CC1=C(O)C(=O)OC1C (stereo unspecified)

— the M2OR odorant receptor database
